Measured values gathered from unrelated publications.
Compare with care: the assays were run in different laboratories.
MET M1250T: Hepatocyte growth factor receptor (MET, Homo sapiens, UniProt P08581, M1250T)
MET: Hepatocyte growth factor receptor (MET, Homo sapiens, UniProt P08581)
MET Y1235D: Hepatocyte growth factor receptor (MET, Homo sapiens, UniProt P08581, Y1235D)

Cn1cncc1[C@](O)(COc1ccc(C#N)cc1-c1ccc(OC(F)(F)F)cc1)c1ccc(C#N)cc1  remaining binding (MET M1250T; cell-free assay; competition with immobilised ligand; 1 µM): 100%
O=c1[nH]c2ccccc2n1C1CCN(Cc2ccc(-c3[nH]c4cc5ncnc5cc4nc3-c3ccccc3)cc2)CC1  remaining signal (MET; cell-free assay; 0.5 µM): 102%
COc1ncccc1-c1cnn2ccc(N3CCN(C(=O)OC(C)C)CC3)nc12  remaining binding (MET; binding; competition with immobilised ligand; 1 µM): 88%
Cn1cc(-c2cc(F)cc(N3CCn4c(cc5c4CCCC5)C3=O)c2CO)cc(Nc2ccc(N3CCN(C4COC4)CC3)cn2)c1=O  inhibition (MET; enzyme activity; inhibitor; 0.1 µM): 15%
CC(C)(C)c1cc(C=C(C#N)C#N)cc(Br)c1O  remaining activity (MET; enzyme activity; inhibitor; 0.5 µM): 111%
C#Cc1n[nH]c2c(-c3cn(C(C)c4ccccn4)c(=O)[nH]c3=O)cc(F)cc12 (stereo not shown)  inhibition (Hepatocyte growth factor receptor (MET, Homo sapiens, UniProt P08581, D1228H); enzyme activity; inhibitor; 1 µM): 100%
Nc1ncc(-c2nc(N3CCOCC3)nc(N3CCOCC3)n2)c(C(F)F)n1  remaining binding (MET Y1235D; cell-free assay; competition with immobilised ligand; 10 µM): 92%
Cn1cc(-c2cccc(N3CCc4c(sc5c4CC(C)(C)C5)C3=O)c2CO)cc(Nc2ccncn2)c1=O  inhibition (MET M1250T; enzyme activity; inhibitor; 1 µM): 5%
N#CC1(c2ccccn2)CCN(Cc2cc(C(=O)O)c(=O)n3ccccc23)CC1  remaining binding (MET Y1235D; cell-free assay; competition with immobilised ligand; 1 µM): 99%
Cc1nn(C)cc1-c1nc2c(N3CCN(Cc4ccc(Cl)cc4)CC3)c(Cl)cnc2[nH]1  remaining binding (MET; binding; competition with immobilised ligand; 1 µM): 83%
